Legend:
[1] = molecular target: T1, Renin (Homo sapiens, UniProt P00797); test: Inhibition of human renin
T1 sequence (P00797 whole entry): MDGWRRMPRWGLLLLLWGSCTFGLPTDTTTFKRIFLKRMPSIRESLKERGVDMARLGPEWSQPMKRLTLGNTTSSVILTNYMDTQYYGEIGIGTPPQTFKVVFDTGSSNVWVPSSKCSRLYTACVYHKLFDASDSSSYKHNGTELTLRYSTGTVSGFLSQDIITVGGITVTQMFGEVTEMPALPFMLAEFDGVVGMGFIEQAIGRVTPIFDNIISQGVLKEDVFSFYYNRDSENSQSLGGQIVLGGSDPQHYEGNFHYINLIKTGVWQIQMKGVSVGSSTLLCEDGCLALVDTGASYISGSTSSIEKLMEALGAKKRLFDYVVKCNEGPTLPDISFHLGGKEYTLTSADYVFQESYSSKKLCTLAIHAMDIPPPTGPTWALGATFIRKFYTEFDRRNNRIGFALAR

[2] = molecular target: T2, Renin (Homo sapiens) (UniProt P00797); test: Percent inhibition against human renin at the concentration of 10 uM
T2 sequence (whole entry): T1 sequence (P00797 whole entry)

[3] = molecular target: T2, Renin (Homo sapiens); test: Percent inhibition against human renin at the concentration of 1 uM
[4] = molecular target: T2, Renin (Homo sapiens); test: Percent inhibition against human renin at the concentration of 100 uM
Outline: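 Each compound was tested twice at 100 µM against partially purified human renal renin with human plasma angiotensinogen in pH 7.0 phosphate buffer with protease inhibitors and 1% DMSO, for 120 min at 30 °C. Angiotensin I generation was quantified by radioimmunoassay and expressed as percent inhibition of the vehicle control rate.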

SMILES | IC50 [1] [nM] | inhibition [4] [%] | other results
CC(C)CCNC(=O)C(Cc1c[nH]c2ccccc12)NC(=O)[C@H](CCCCN)N1C(=O)CN[C@H](Cc2ccccc2)C(=O)N[C@@H](Cc2ccccc2)C1=O (stereo in doubt) | 2740 |  | 
CC(C)CCNC(=O)C(Cc1c[nH]c2ccccc12)NC(=O)[C@H](CCCCN)N1C(=O)C(c2ccccc2)CCC(=O)N[C@@H](Cc2ccccc2)C1=O (stereo in doubt) | 1500 |  | 
COC(=O)[C@H](CC(C)C)NC(=O)C(Cc1c[nH]c2ccccc12)NC(=O)[C@H](CSCNC(C)=O)NC(=O)[C@H](Cc1ccccc1)NC(=O)OC(C)(C)C (stereo in doubt) | 40000 |  | 
COC(=O)[C@H](CC(C)C)NC(=O)C(Cc1c[nH]c2ccccc12)NC(=O)[C@H](CCCCN)NC(=O)[C@H](Cc1ccccc1)NC(=O)OCc1ccccc1 (stereo in doubt) | 31000 |  | 
CC(C)CCNC(=O)C(Cc1c[nH]c2ccccc12)NC(=O)[C@H](CCCCN)N1C(=O)COCC(=O)N[C@@H](Cc2ccccc2)C1=O (stereo in doubt) | 2300 |  | 
CC(C)CCNC(=O)C(Cc1c[nH]c2ccccc12)NC(=O)[C@H](CCCCN)N1C(=O)CN[C@@H](Cc2ccccc2)C(=O)N[C@@H](Cc2ccccc2)C1=O (stereo in doubt) | 750 |  | 
COC(=O)[C@H](CC(C)C)NC(=O)C(Cc1c[nH]c2ccccc12)NC(=O)[C@H](CCCCN)N1C(=O)CC[C@H](NC(=O)OCc2ccccc2)C(=O)N[C@@H](Cc2ccccc2)C1=O (stereo in doubt) | 3200 |  | 
CCC(C)CNC(=O)C(Cc1c[nH]c2ccccc12)NC(=O)[C@H](CCCCN)N1C(=O)[C@H](Cc2ccccc2)NC(=O)CCC(C)(C)C1=O (stereo in doubt) | 1400 |  | 
CC(C)CC(C)CNC(=O)C(Cc1c[nH]c2ccccc12)NC(=O)[C@H](CCCCN)N1C(=O)CC(C)CC(=O)N[C@@H](Cc2ccccc2)C1=O (stereo in doubt) | 240 |  | 
CC(C)CCNC(=O)C(Cc1c[nH]c2ccccc12)NC(=O)[C@H](CCCCN)N1C(=O)CCC(=O)N[C@@H](Cc2ccccc2)C1=O (stereo in doubt) |  |  | inhibition [2]: 53%
CC(C)CCNC(=O)C(Cc1c[nH]c2ccccc12)NC(=O)[C@H](CCCCN)N1C(=O)CN[C@H](CC(C)C)C(=O)N[C@@H](Cc2ccccc2)C1=O (stereo in doubt) |  | 88 | inhibition [3]: 10%
CC(C)CCNC(=O)C(Cc1c[nH]c2ccccc12)NC(=O)[C@H](CCCCN)N1C(=O)CSCC(=O)N[C@@H](Cc2ccccc2)C1=O (stereo in doubt) |  | 66 | 
CC(C)CCNC(=O)C(Cc1c[nH]c2ccccc12)NC(=O)[C@H](CCCCN)N1C(=O)[C@H](Cc2ccccc2)NC(=O)CN[C@H](Cc2ccccc2)C1=O (stereo in doubt) |  | 57 | 
CC(C)CCNC(=O)C(Cc1c[nH]c2ccccc12)NC(=O)[C@H](CCCCN)N1C(=O)[C@H](Cc2ccccc2)NCC(=O)N[C@@H](Cc2ccccc2)C1=O (stereo in doubt) |  | 52 | 
CCC(C)CNC(=O)C(Cc1c[nH]c2ccccc12)NC(=O)[C@H](CCCCN)N1C(=O)CC(C)(C)CC(=O)N[C@@H](Cc2ccccc2)C1=O (stereo in doubt) |  | 63 | 
CC[C@@H](C)[C@@H]1NCC(=O)N[C@@H](Cc2ccccc2)C(=O)N([C@@H](CCCCN)C(=O)NC(Cc2c[nH]c3ccccc23)C(=O)NCCC(C)C)C1=O (stereo in doubt) |  |  | inhibition [2]: 58%
CC[C@H](C)[C@@H]1NCC(=O)N([C@@H](CCCCN)C(=O)NC(Cc2c[nH]c3ccccc23)C(=O)NCCC(C)C)C(=O)[C@H](Cc2ccccc2)NC1=O (stereo in doubt) |  | 84 | inhibition [2]: 45%
